Bioassay records as filed in PubChem BioAssay.
Kir21 inh: blocks the mouse Kir2.1 inward-rectifier potassium channel; P35561; AID 1672; HEK293-Kir2.1, FluxOR thallium flux fluorescence; hits give low values; 310,000 tested, 0.85% active; B-score at 10 µM;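 active means fluorescence ratio B-score at or below minus 3 SD of library scores, with starting-brightness B-score within 2 SD, cut at about -4.2 in these data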;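 further: channel flux triggered by added potassium and thallium sulfate stimulus; B-score of peak minus minimum fluorescence over baseline after thallium stimulus; more negative B-score means stronger Kir2.1 block with less thallium influx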
KCNQ1 pot: potentiates or activates the human KCNQ1 potassium channel; AID 2648; 310,000 tested, 0.35% active; CHO-K1 KCNQ1, thallium flux FluxOR fluorescence; hits give high values; P51787; B-score at 10 µM;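 active means fluorescence ratio B-score, a plate-corrected score, at least three library SD, with initial intensity B-score within 5 SD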
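Medium – assay buffer, equal DMSO in all wells · Material – CHO-K1 cell line with stable KCNQ1 potassium channel expression · Signal – kinetic FluxOR thallium fluorescence, 10-s 1-Hz baseline, 110-s post-stimulus read · Compound – single concentration per compound, DMSO matched to controls · Schedule – 37 °C overnight plating, 90-min dark dye load, 20-min compound pretreatment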
KCNQ1 block: human KCNQ1 channel inhibition; 310,000 tested, 1.3% active; CHO-K1 KCNQ1, FluxOR thallium flux fluorescence; hits give high values; AID 2642; B-score at 10 µM; P51787;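 active means compounds whose thallium flux B-score, printed positive for inhibition, exceeds three library SD while starting fluorescence stays within three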;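 further: channel opened by potassium depolarization with thallium stimulus after 20 min compound exposure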
KCNK3 inh: human KCNK3 channel inhibition, primary screen; 340,000 tested, 0.84% active; CHO-KCNK3 thallium flux, FluxOR fluorescence; hits give low values; B-score at 10 µM;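 active means B-score under library mean minus 4 SD, starting fluorescence ratio at most library mean plus 5 SD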;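 further: more negative B-score means stronger inhibition of thallium flux through KCNK3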
KCNK9 inh: blocks the human KCNK9 two-pore domain potassium channel. Q9NPC2. HEK293 KCNK9, FluxOR thallium flux fluorescence; hits give low values. B-score at 10 µM. 310,000 tested, 1.2% active;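 active means ratio B-score over 3 SD below the library mean, with starting fluorescence within 5 SD of its mean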;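 further: negative B-score means less thallium flux so channel inhibition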
hERG protect: compounds protecting human hERG from proarrhythmic drug block; Q12809; CHO-hERG, FluxOR thallium flux, dofetilide IC70 present; activation (rescue from dofetilide block), less the hit threshold, % at 10 µM; 310,000 tested, 0.51% active; AID 1511;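 active means activation above the mean of controls blocked by dofetilide plus 5 SD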;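 further: thallium influx through hERG after potassium depolarization seen as dye fluorescence rise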
KCNQ1 inh valid: confirmation of human KCNQ1 potassium channel inhibitors; shares compounds with KCNQ1 block; KCNQ1 cell line, FluxOR thallium flux fluorescence; inhibition, % at 10 µM; 1,600 tested, 93% active; AID 588353;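 active means primary screen active, with duplicate mean exceeding buffer control mean plus 3 SD of buffer wells, cut at about 28% in these data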;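 further: 0% = buffer control ratio and 100% = XE991 inhibitor control ratio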
CHO Tl flux: counter-screen for KCNQ1 inhibitors: effect in parental CHO cells | shares compounds with KCNQ1 block | parental CHO-K1, FluxOR thallium flux fluorescence ratio; hits give low values; zero means no signal rise above baseline | fluorescence ratio (Tl flux) at 10 µM | 1,600 tested, 21% active | AID 588366;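 active means mean of duplicate thallium-flux fluorescence ratios in parental host cells more than 5 SD below the buffer control mean, cut at about 0.38 in these data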;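 further: ratio is peak minus minimum fluorescence divided by baseline fluorescence; actives read low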
KCNQ1 ephys val: human KCNQ1 inhibition validated by electrophysiology; shares compounds with KCNQ1 block; KCNQ1-CHO cells, automated patch clamp current; calls only at 10 µM; 490 tested, 20% active;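 active means KCNQ1 current drop exceeding 3 SD of negative control wells, seen in both duplicate runs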;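 further: steady state current during a 2 s step from -80 to +40 mV; negative values mean current inhibition and positive values mean potentiation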
KCNQ2 spec: rat KCNQ2 inhibition in KCNQ1 inhibitor specificity screen | shares compounds with KCNQ1 block | KCNQ2 cells, FluxOR thallium flux fluorescence | inhibition, % at 10 µM | 1,600 tested, 71% active | AID 651746;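 active means mean percent inhibition of the KCNQ2 thallium signal more than 5 SD above the buffer-only control wells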;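 further: KCNQ2 expressed in CHO cells; 0% = buffer control wells and 100% = XE-991 inhibitor control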
Target sequence (O88943 whole entry, looked up): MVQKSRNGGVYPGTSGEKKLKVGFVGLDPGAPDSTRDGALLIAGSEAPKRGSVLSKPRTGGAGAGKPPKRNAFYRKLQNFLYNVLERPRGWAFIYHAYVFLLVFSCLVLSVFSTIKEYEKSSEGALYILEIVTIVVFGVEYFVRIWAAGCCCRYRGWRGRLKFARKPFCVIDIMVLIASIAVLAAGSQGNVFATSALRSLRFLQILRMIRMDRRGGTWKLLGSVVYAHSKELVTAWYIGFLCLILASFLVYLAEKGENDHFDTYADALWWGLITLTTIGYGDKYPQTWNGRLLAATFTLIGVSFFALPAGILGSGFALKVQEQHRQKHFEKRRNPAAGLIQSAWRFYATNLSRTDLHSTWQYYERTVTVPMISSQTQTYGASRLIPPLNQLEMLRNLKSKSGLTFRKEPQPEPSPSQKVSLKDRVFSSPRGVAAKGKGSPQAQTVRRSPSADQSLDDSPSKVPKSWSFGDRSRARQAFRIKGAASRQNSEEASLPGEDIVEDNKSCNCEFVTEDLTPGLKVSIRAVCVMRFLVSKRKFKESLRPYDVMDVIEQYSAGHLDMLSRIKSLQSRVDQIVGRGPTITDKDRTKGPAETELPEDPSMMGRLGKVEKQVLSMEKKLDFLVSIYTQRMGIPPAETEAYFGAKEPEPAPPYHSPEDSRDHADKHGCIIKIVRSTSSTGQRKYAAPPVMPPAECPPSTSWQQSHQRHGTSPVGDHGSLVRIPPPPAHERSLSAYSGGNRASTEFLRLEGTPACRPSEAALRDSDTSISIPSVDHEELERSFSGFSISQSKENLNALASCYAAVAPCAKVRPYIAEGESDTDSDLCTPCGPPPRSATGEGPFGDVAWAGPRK
KCNQ1-KCNE1 inh: human KCNQ1/KCNE1 inhibition in KCNQ1 specificity screen; inhibition, % at 10 µM; 1,600 tested, 77% active; AID 652147; KCNQ1/KCNE1 cells, FluxOR thallium flux fluorescence; shares compounds with KCNQ1 block;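 active means mean percent inhibition of duplicate wells above the buffer-only control mean plus 3 SD of those controls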;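 further: 0% = buffer only wells and 100% = XE-991 inhibitor control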
An asterisk follows results filed as active; i = inactive; x = no result shown; + = active, no number. This is a sample that favours compounds with a hit; in the whole collection about 3.7% have one here.

SMILES	Kir21 inh	KCNQ1 pot	KCNQ1 block	KCNK3 inh	KCNK9 inh	hERG protect	KCNQ1 inh valid	CHO Tl flux	KCNQ2 spec	KCNQ1-KCNE1 inh	others
COC(=O)CCC(C)C1CCC2C3CCC4CC(O)CCC4(C)C3CC(O)C12C (stereo unspecified)	x	x	x	i	x	x	x	x	x	x
CCOc1ccc(C2CC(c3cccc(OC)c3OC)n3nnnc3N2)cc1Cl (stereo unspecified)	0.67	i	7*	i	i	-6.9	0.0	0.517	59.0%*	i
CSc1nc(N2CCOCC2)c2c3c(sc2n1)CCCC3	0.01	i	i	i	i	-4.5	x	x	x	x
O=S(=O)(Nc1c(O)ccc2ccccc12)c1ccc(F)cc1	-0.15	i	10*	i	i	-21.3	42.5*	0.642	i	55.0%*
O=C1CSc2ccc(C(=O)Nc3cccc(S(=O)(=O)Nc4ccc(Br)cc4)c3)cc2N1	-0.28	i	10*	i	i	-10.0	138.0*	0.331*	100.7%*	188.0%*
O=C(CCN1CCc2ccccc2C1)c1ccc2c(c1)OCCO2	0.02	i	7*	i	i	-24.2	44.0*	0.377*	70.3%*	83.0%*
O=C(Nc1ccc(Br)cc1)c1cccc(S(=O)(=O)Nc2cnc3ccccc3c2)c1	2.43	i	6*	i	i	-10.0	139.0*	0.435	i	58.5%*
CCn1nc(C)c(CNC(=O)c2cc(COc3ccc(F)cc3Cl)on2)c1C	-0.67	i	8*	i	i	-23.0	39.5*	0.547	i	i
COc1ccccc1CNC(=O)c1ccc2nc(N3CCOCC3)sc2c1	1.04	i	i	i	i	-9.2	x	x	x	x
COc1cc2c(cc1OC)CN(S(=O)(=O)c1ccc(Cl)nc1)CC2	x	x	x	i	x	x	x	x	x	x
Cc1nc(N2CCC(C)CC2)c2c(C)c(C(=O)Nc3ccc(C)c(F)c3)sc2n1	1.13	i	7*	i	i	-27.6	113.5*	0.416	140.0%*	63.5%*	KCNQ1 ephys val=i
Cc1cc(C(=O)CSc2nc3ccc(Cl)cc3[nH]2)c(C)n1CC1CCCO1 (stereo unspecified)	-1.01	i	8*	i	i	-17.0	125.5*	0.467	108.7%*	121.0%*	KCNQ1 ephys val=i
O=C(Nc1ccccc1N1CCOCC1)c1ccccc1NS(=O)(=O)c1ccc(F)c(F)c1	-1.08	i	7*	i	i	-7.9	59.0*	0.446	74.3%*	i
COC(=O)c1ccc(CN2CCN(CCc3ccccc3)C(CCO)C2)cc1 (stereo unspecified)	-0.15	i	i	i	i	-15.4	x	x	x	x
Cc1c(C(=O)NCCC2=CCCCC2)sc2ncnc(N3CCCCC3C)c12 (stereo unspecified)	1.64	i	8*	i	i	-16.8	163.5*	0.327*	150.3%*	+
O=C(CN(C(=O)c1cccc([N+](=O)[O-])c1)C1CCCCC1)Nc1ccc(Cl)c([N+](=O)[O-])c1	2.01	i	i	i	i	-4.4	x	x	x	x
Cc1ccc(-c2c(C(=O)N/N=C/C3CC=CCC3)nnn2-c2nonc2N)cc1 (stereo unspecified)	0.42	i	i	i	i	-4.9	x	x	x	x
COc1ccc(N(CC(=O)NCc2ccc(Cl)cc2)S(=O)(=O)c2c(C)n[nH]c2C)cc1	-0.03	i	7*	i	i	-22.5	58.5*	0.489	74.7%*	60.0%*
S=C(Nc1ccccc1)Nc1ccc(OCc2ccc(Cl)cc2Cl)cc1	-1.49	i	i	i	i	-4.2	x	x	x	x
Cc1cccc(OCCn2c(=S)[nH]c3ccccc32)c1	-1.52	i	i	i	i	-0.7	x	x	x	x
CCOC(=O)c1c(C)[nH]c(C(=O)C(C)OC(=O)c2cccc(OCc3c(C)noc3C)c2)c1C (stereo unspecified)	0.47	i	17*	-11.6*	i	-3.5	127.0*	0.465	108.7%*	138.5%*	KCNQ1 ephys val=i
COc1ccc(C(=O)CC(=O)C(=O)Nc2ccc(OC)c(Cl)c2)cc1	-2.2	i	15*	i	-6.68*	-24.4	0.0	0.613	i	i
Cc1sc2c(c1C)C(=O)NC(c1ccccc1F)N2 (stereo unspecified)	0.71	i	i	i	i	-6.2	x	x	x	x
O=C(Nc1ccc(NC(=S)NC(=O)c2ccccc2F)cc1)c1cccs1	-0.03	i	6*	i	i	-7.1	94.5*	0.477	63.3%*	132.5%*	KCNQ1 ephys val=+
O=C(CCN1CCCC1Cc1ccccc1)c1ccc2c(c1)OCCO2 (stereo unspecified)	-0.19	i	7*	i	i	-10.7	82.5*	0.424	77.7%*	99.5%*
SMILES	Kir21 inh	KCNQ1 pot	KCNQ1 block	KCNK3 inh	KCNK9 inh	hERG protect	KCNQ1 inh valid	CHO Tl flux	KCNQ2 spec	KCNQ1-KCNE1 inh	others
COc1ccccc1-n1nnnc1SCC(=O)Nc1ccc(C)c(N)c1	-4.81	i	i	i	i	-3.8	x	x	x	x
COc1cc2c(cc1OC)-c1nc3ccccc3c(=O)n1C(C)(C)C2	-1.31	i	i	i	i	-12.9	x	x	x	x
CCN(Cc1ccccc1)S(=O)(=O)c1ccccc1Br	x	x	x	i	x	x	x	x	x	x
CC(=O)c1ccc(NC(=S)Nc2ccc(Br)c(Cl)c2)cc1	-0.45	i	6*	i	i	-29.4	61.0*	0.454	i	i
COc1ccc(-c2csc3ncnc(N4CCN(c5ccccc5O)CC4)c23)cc1	2.79	i	8*	i	i	-9.3	0.0	0.41	110.3%*	i
O=c1oc2c(-c3cccc(F)c3)cc(O)cc2s1	0.07	i	11*	i	i	-11.5	73.5*	0.512	i	64.0%*
CNc1ccc2c3c(cccc13)C(=O)N(C)C2=O	-17.5	i	32*	i	i	-49.4	+	0.003*	i	i
O=C(Nc1ccccc1F)Nc1cccc2ccc(O)cc12	2.34	i	9*	i	i	-10.1	80.5*	0.541	64.3%*	i
COc1ccccc1CNS(=O)(=O)CCNCCc1ccccc1	x	x	x	i	x	x	x	x	x	x
